The text below walks through data of ChEMBL document CHEMBL3627704, “Synthesis, quorum sensing inhibition and docking studies of 1,5-dihydropyrrol-2-ones” (Bioorg Med Chem, 2015).

Active and inactive are the calls of the source. The calls are words filed in the database; no cut-off is given here.

In this assay the test system is Escherichia coli. The assay can be described thus: Inhibition of quorum sensing in Escherichia coli JB357 expressing green fluorescent protein assessed as reduction of OHHL-induced GFP expression after 2 hrs by fluorescence assay relative to OHHL. An outline of the steps: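 E. coli JB357 carrying Vibrio fischeri luxR-PluxI-gfp(ASV) reporter; OHHL at final 10, 20, 50 or 100 nM in culture medium, triplicate wells, with dihydropyrrol-2-one at 0–10 mg/mL. Incubated 2 h at 37 °C; GFP fluorescence read relative to solvent control (100%). ID40 taken for each OHHL level and plotted against OHHL. AIC40 is the gradient of the fit forced through origin (inhibitor mol : OHHL mmol).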
Consider `CCCCN1C(=O)C=C(Br)C1=C(Br)Br`, for which the inhibition result was “inactive”. As for `CCCCCCC1=CC(=C(Br)Br)N(CCCC)C1=O`, the inhibition result is “inactive”. With `O=C1C=C(Br)C2(CBr)OCCN3C(=O)C=C(Br)C3(CBr)OCCN12` (stereo unspecified), the Ratio worked out at 78.

Consider `CCCCCCC1=C(Br)/C(=C/Br)N(CCCC)C1=O`, for which the inhibition result was “inactive”. For the compound `CC(C)CN1C(=O)C=C(Br)/C1=C/Br`, the inhibition result was “inactive”. Still for that read-out and setting: with `CCCCCC(Br)C1=CC(=C(Br)Br)N(c2ccccc2)C1=O` (stereo unspecified) the entry was “inactive”. Consider `CCCCC1=C(Br)/C(=C/Br)N(CCCC)C1=O`, for which the Ratio stood at 279.

For the compound `CC(C)CN1C(=O)C=C(Br)C1=C(Br)Br`, the Ratio was found to be 65. With `O=C1C=C(Br)C(=C(Br)Br)N1Cc1ccccc1`, the Ratio was 150. As to `CCCCCCC1=C(Br)/C(=C/Br)N(c2ccccc2)C1=O`, the inhibition entry is “inactive”. Same read-out and setting: with `CCCC(O)C1=CC(=C(Br)Br)N(Cc2ccccc2)C1=O` (stereo unspecified) the entry was “inactive”; with `CCCCCC(O)C1=CC(=C(Br)Br)N(Cc2ccccc2)C1=O` (stereo unspecified), “inactive”. Same read-out and setting: then `CCCC(O)C1=CC(=C(Br)Br)N(c2ccccc2)C1=O` (stereo unspecified), with “inactive”.

Regarding `O=C1C=C(Br)/C(=C/Br)N1Cc1ccccc1`, the Ratio came to 26. For the compound `CCCCC1=CC(=C(Br)Br)N(c2ccc(C)cc2)C1=O`, the inhibition entry is “inactive”. On to `CCCCCCC1=CC(=C(Br)Br)N(c2ccccc2)C1=O`, for which the Ratio came out at 248.

Regarding `CCCCCCCCN1C(=O)C=C(Br)/C1=C/Br`, the Ratio stood at 20. Turning to `CCCCCCC1=C(Br)/C(=C/Br)N(Cc2ccccc2)C1=O`, the inhibition entry was “inactive”. Still for that read-out and setting: with `CCCC(Br)C1=CC(=C(Br)Br)N(Cc2ccccc2)C1=O` (stereo unspecified) the entry was “inactive”. As to `CCCCN1C(=O)C=C(Br)/C1=C/Br`, the Ratio amounted to 19. Turning to `O=C1C=C(Br)/C(=C/Br)N1c1ccccc1`, the inhibition entry is “inactive”. Same read-out and setting: then `CCCCC1=C(Br)/C(=C/Br)N(Cc2ccccc2)C1=O`, with “inactive”; and `CCCCCCN1C(=O)C=C(Br)/C1=C/Br`, with “inactive”. As to `CCCCC1=C(Br)/C(=C/Br)N(c2ccccc2)C1=O`, the inhibition result was “inactive”. For the compound `CCCCCC(Br)C1=CC(=C(Br)Br)N(Cc2ccccc2)C1=O` (stereo unspecified), the inhibition result is “inactive”. Take `CCCCCCN1C(=O)C=C(Br)C1=C(Br)Br`: the inhibition entry was “inactive”. Consider `CCCCC1=CC(=C(Br)Br)N(Cc2ccccc2)C1=O`, for which the Ratio stood at 220.

In the case of `CCCCCCCCN1C(=O)C=C(Br)C1=C(Br)Br`, the inhibition result is “inactive”. Still for that read-out and setting: with `CCCCCCCCCCCCN1C(=O)C=C(Br)C1=C(Br)Br` the entry was “inactive”; with `CCCCCC(O)C1=CC(=C(Br)Br)N(c2ccccc2)C1=O` (stereo unspecified), “inactive”.

Consider `O=C1C=C(Br)C2(CBr)OCCCN3C(=O)C=C(Br)C3(CBr)OCCCN12` (stereo unspecified), for which the Ratio amounted to 112.

As for `CCCCCCCCCCCCN1C(=O)C=C(Br)/C1=C/Br`, the inhibition result is “inactive”. Take `CCCC(Br)C1=CC(=C(Br)Br)N(c2ccccc2)C1=O` (stereo unspecified): the Ratio was determined as 1.95.

`CCCCC1=CC(=C(Br)Br)N(c2ccccc2)C1=O`: the Ratio was found to be 97.

Regarding `CCCCCCC1=CC(=C(Br)Br)N(Cc2ccccc2)C1=O`, the Ratio stood at 140. `CCCCC1=CC(=C(Br)Br)N(CCCC)C1=O`: the inhibition result was “inactive”.
